Measurements taken from article PMC3940870 (Nature, 2013).

How the values were obtained:
[1] = tested on: P. berghei sporozoites expressing luciferase; details: 2.5 mg/kg; stated as known, no reference given; cited from earlier work
[2] = tested on: P. falciparum NF54 gametocytes; assay: Gametocyte viability assay; assay type: cell-based; details: Plasmodium falciparum, NF54, 72 h, read-out: IC50, gametocyte viability
Outline: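 NF54 stage III–V gametocytes came from cultures cleared of asexual parasites with 50 mM N-acetyl-D-glucosamine for 3 days, then purified on a discontinuous Percoll gradient. Viability was read by a modified pLDH assay with resazurin substrate after 72-hr exposure. The 9-point series (0.1 nM–1 μM, 0.5 log10 steps) ran in quadruplicate over 2 plates and 2 parasite batches. Controls were 1 μM DHA (MIN) and vehicle (MAX). IC50 came from four-parameter nonlinear regression.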

[3] = tested on: P. falciparum schizonts (Dd2), reinvasion of RBCs; assay: Physical disruption/merozoite release assay; assay type: cell-based, Plasmodium falciparum; details: ~5×IC50 imidazopyrazine or 1 μM E-64

O=C1C(O)=C([C@H]2CC[C@H](c3ccc(Cl)cc3)CC2)C(=O)c2ccccc21 [ATQ, atovaquone]
causal prophylactic protection [1]: 100%

C[C@H]1[C@@H](O)O[C@@H]2O[C@@]3(C)CC[C@H]4[C@H](C)CC[C@@H]1[C@@]24OO3 [DHA, dihydroartemisinin]
IC50 [2]: 15.8 nM

CC(C)C[C@H](NC(=O)[C@H]1O[C@@H]1C(=O)O)C(=O)NCCCCN=C(N)N [E-64]
reinvasion parasitemia after mechanical rupture of treated schizonts [3]: 2–3%
